Measured values: ChEMBL document CHEMBL3352791, “Thioaryl naphthylmethanone oxime ether analogs as novel anticancer agents” (J Med Chem, 2014)
Active and inactive are the calls of the source. No cut-off for these calls is given here.

Assays:
[1] = biological target: Insulin receptor (Homo sapiens) (UniProt P06213); assay: Inhibition of IR (unknown origin) at 10 uM
[2] = test system: Mast/stem cell growth factor receptor Kit (Homo sapiens), P10721 [D816A]; assay: Inhibition of cKit D816A mutant (unknown origin) at 10 uM
Chain of Mast/stem cell growth factor receptor Kit (Homo sapiens), P10721 [D816A] (P10721 whole entry D816A): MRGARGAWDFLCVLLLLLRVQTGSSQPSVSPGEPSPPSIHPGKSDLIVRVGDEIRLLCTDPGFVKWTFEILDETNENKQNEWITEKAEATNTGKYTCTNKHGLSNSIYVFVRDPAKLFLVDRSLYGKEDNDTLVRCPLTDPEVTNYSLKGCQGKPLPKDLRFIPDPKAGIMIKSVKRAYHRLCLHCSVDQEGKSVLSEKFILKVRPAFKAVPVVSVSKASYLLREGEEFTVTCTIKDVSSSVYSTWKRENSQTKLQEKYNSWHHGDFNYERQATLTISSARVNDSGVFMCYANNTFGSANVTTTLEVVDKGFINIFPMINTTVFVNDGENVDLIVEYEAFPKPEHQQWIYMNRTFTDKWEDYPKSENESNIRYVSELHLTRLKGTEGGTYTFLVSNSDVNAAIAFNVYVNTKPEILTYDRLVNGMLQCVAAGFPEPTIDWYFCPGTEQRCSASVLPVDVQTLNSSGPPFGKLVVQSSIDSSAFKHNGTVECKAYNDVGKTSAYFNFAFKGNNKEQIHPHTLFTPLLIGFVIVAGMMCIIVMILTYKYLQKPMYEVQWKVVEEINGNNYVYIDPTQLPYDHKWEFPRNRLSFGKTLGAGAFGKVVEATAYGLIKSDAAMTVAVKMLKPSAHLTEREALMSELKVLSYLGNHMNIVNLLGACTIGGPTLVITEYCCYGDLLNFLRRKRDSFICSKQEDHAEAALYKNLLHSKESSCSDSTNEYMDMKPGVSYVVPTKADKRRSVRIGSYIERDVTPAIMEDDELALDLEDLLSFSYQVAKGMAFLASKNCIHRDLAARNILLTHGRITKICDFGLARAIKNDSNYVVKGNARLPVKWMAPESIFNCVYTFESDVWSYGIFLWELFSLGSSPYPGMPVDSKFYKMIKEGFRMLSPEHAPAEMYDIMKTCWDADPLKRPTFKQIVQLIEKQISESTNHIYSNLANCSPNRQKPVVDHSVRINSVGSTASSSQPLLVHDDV
Summary of the method: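 Cell-free kinase profiling was run as a standard 33P-ATP-based in vitro kinase assay.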

[3] = test system: MDA-MB-231; assay: Effect on intracellular calcium level in human MDA-MB-231 cells at 1 to 25 uM by flow cytometry; assay type: functional, cell-based
Summary of the method: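 Trypsinized cells washed in PBS (pH 7.4), loaded with Fluo-4AM 45 min in HBSS, washed and resuspended in calcium-free HBSS; baseline fluorescence read 2 min by flow cytometry, then 7 min after compound addition.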

[4] = biological target: High affinity cAMP-specific and IBMX-insensitive 3',5'-cyclic phosphodiesterase 8A (Homo sapiens) (UniProt O60658); assay: Inhibition of PDE8A1 (unknown origin) activity at 1 to 10 uM
Chain of High affinity cAMP-specific and IBMX-insensitive 3',5'-cyclic phosphodiesterase 8A (Homo sapiens) (O60658 whole entry, canonical isoform): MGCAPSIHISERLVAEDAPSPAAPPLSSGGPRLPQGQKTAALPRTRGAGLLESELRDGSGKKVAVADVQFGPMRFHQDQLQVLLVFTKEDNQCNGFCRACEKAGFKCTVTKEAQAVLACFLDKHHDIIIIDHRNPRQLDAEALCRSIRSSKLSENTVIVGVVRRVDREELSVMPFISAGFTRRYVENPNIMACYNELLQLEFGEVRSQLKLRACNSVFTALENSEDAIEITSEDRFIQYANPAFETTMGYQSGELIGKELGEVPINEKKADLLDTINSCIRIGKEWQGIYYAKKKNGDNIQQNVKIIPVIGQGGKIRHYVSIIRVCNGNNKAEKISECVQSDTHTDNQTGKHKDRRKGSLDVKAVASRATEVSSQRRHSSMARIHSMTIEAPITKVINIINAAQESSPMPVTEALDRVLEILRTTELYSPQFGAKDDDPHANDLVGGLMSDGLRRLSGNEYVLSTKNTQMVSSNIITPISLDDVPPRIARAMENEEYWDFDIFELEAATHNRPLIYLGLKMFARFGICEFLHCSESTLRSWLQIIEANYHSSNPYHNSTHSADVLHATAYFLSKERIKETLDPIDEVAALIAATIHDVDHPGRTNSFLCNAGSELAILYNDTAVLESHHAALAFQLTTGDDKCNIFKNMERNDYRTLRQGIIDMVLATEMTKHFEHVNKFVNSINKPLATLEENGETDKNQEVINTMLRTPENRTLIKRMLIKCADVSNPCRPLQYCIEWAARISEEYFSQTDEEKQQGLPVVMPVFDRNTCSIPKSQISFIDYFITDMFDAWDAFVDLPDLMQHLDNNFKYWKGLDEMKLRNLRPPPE
Summary of the method: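 Recombinant PDE isoform activity was read by fluorescence polarization. A binding reagent complexes with the nucleotide monophosphate that the phosphodiesterase generates from cAMP/cGMP, and this raises the polarization of the labelled substrate. Reference standards were PDE1A3 10µM IBMX, PDE2A3 1nM BAY 60-7550, PDE3CAT 1µM cilostazol, PDE4CAT rolipram, PDE5CAT 0.1µM sildenafil, PDE7A […], PDE8A1 10µM BRL-50481, PDE9A1 1µM SB 36216 and PDE11A1 dipyridamole.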

[5] = test system: MDA-MB-231; assay: Cytotoxicity against human MDA-MB-231 cells assessed as cell viability at 5 uM by MTT assay in presence of 100 ng/ml cholera toxin for 16 hrs; assay type: functional, cell-based
[6] = biological target: Epidermal growth factor receptor (Homo sapiens) (UniProt P00533); assay: Inhibition of EGF-induced EGFR phosphorylation at Tyr845 in human MDA-MB-231 cells at 1 uM by ELISA; assay type: cell-based
Chain of Epidermal growth factor receptor (Homo sapiens) (P00533 whole entry): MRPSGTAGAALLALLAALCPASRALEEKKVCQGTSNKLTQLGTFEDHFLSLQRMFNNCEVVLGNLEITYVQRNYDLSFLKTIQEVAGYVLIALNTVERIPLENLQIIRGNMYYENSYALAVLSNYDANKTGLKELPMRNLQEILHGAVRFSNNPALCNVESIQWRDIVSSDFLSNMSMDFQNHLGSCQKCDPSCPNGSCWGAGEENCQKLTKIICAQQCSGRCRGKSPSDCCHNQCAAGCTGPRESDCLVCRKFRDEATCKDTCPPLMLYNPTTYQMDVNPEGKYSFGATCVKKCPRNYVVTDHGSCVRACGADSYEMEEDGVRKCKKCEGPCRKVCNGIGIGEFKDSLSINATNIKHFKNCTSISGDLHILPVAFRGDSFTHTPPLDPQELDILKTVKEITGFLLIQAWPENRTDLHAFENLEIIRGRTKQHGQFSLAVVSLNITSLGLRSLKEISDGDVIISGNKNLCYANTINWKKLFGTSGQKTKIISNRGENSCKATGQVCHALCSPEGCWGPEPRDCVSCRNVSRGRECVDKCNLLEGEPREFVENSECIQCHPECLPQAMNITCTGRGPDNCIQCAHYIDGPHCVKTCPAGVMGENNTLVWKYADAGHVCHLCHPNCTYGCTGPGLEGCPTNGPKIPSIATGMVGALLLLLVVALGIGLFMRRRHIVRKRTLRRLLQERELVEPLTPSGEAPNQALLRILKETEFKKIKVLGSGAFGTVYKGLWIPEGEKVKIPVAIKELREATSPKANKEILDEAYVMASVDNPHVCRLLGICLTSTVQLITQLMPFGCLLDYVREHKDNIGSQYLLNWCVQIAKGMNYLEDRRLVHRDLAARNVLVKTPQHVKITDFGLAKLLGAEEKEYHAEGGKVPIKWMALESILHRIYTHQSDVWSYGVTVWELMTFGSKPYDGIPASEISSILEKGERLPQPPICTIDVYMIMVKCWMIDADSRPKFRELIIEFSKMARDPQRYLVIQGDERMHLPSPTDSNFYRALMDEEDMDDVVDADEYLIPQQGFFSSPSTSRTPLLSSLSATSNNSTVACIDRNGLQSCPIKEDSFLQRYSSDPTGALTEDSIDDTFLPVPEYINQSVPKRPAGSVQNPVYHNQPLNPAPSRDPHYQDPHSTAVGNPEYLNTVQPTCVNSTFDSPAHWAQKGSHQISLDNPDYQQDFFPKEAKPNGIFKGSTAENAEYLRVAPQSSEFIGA
Summary of the method: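 MDA-MB-231 cells pretreated 1 h in serum-free medium, then EGF-stimulated for 15 min and lysed. Equal lysate protein (Bradford) assayed by ELISA kits for p-EGFR (Tyr1068, Tyr845, Tyr1173) and p-HER2. Absorbance read at 450 nm, normalized to total EGFR or HER2.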

[7] = test system: MDA-MB-231; assay: Induction of apoptosis in human […] cells assessed as caspase 8 activation at 2.5 to 7.5 uM by Caspase-Glo assay; assay type: functional, cell-based
Summary of the method: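 Caspase-8, -9 and -3 activities measured with Caspase-Glo 8, 9 and 3 kits; mean ± SEM from three independent experiments.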

[8] = test system: MCF7; assay: Cytotoxicity against human […] cells assessed as cell viability at 5 uM by MTT assay in presence of z-IETD-FMK caspase-8 inhibitor; assay type: functional, cell-based
Summary of the method: (§1)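 Cells seeded 1×10^4/well in DMEM with 10% FBS, adhered overnight, serum-starved 4 h; pre-incubated 2 h with Z-IETD-FMK or Z-LEHD-FMK (10µM each), then 5μM compound for a further 24 h; viability by MTT.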

[9] = test system: MDA-MB-231; assay: Cytotoxicity against human […] cells assessed as cell viability at 5 uM by MTT assay in presence of z-LEHD-FMK caspase-9 inhibitor; assay type: functional, cell-based; summary of the method: as §1
[10] = test system: MCF7; assay: Induction of apoptosis in human […] cells assessed as loss of mitochondrial membrane potential at 5 uM after 24 hrs by JC-1 staining based flow cytometry; assay type: functional, cell-based
Summary of the method: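 Cells given 5μM compound for 24 h, trypsinized, stained with JC-1 (1μg/ml) in medium 15 min at 37°C, PBS-washed, analysed by flow cytometry on FL1 and FL2 channels.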

[11] = test system: MCF7; assay: Antiinvasion activity in human MCF7 cells assessed as inhibition of FBS-induced cell invaded to matrigel coated invasion chamber at 1 uM after 24 hrs by Transwell invasion assay; assay type: functional, cell-based
[12] = test system: MDA-MB-231; assay: Inhibition of VEGF-A expression in human MDA-MB-231 cells at 1 uM after 24 hrs by qPCR analysis; assay type: functional, cell-based
Summary of the method: (§2)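 Gene expression was measured by qPCR in MDA-MB-231 breast cancer cells treated with 1µM compound. GAPDH served as the housekeeping internal control.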

[13] = test system: MDA-MB-231; assay: Inhibition of TGF-beta1 expression in human MDA-MB-231 cells at 1 uM after 24 hrs by qPCR analysis; assay type: functional, cell-based; summary of the method: as §2
[14] = test system: MDA-MB-231; assay: Inhibition of secreted PAI-1 protein expression in human MDA-MB-231 cells at 1 uM after 24 hrs by ELISA; assay type: functional, cell-based
Summary of the method: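 MDA-MB-231 cells were treated at 1µM for 24 h, with or without EGF. PAI-1 protein concentration in the collected conditioned medium was then measured by ELISA.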

[15] = test system: DLD-1; assay: Antitumor activity against human DLD1 cells assessed as reduction in CD133 positive in colon cancer stem cells after 24 hrs by flow cytometry; assay type: functional, cell-based
[16] = biological target: Epidermal growth factor receptor (Homo sapiens) (UniProt P00533); assay: Inhibition of EGF-induced EGFR phosphorylation at Tyr1045 in human MCF7 cells at 1 uM by ELISA; assay type: cell-based
[17] = biological target: Signal transducer and activator of transcription 3 (Homo sapiens) (UniProt P40763); assay: Inhibition of EGF-induced STAT3 phosphorylation in human MDA-MB-231 cells at 1 uM by ELISA; assay type: cell-based
[18] = biological target: Epidermal growth factor receptor (Homo sapiens) (UniProt P00533); assay: Inhibition of EGFR phosphorylation at Tyr790 (unknown origin) at 10 uM
[19] = test system: MDA-MB-231; assay: Antiproliferative activity against human ER-positive MDA-MB-231 cells after 24 hrs by MTT assay; assay type: functional, cell-based; conditions: mda-mb-231
[20] = Antiproliferative activity against human prostate, androgen receptor positive DU145 cells after 24 hrs by MTT assay; assay type: functional, cell-based, DU-145; conditions: du-145
[21] = test system: Ishikawa; assay: Antiproliferative activity against human ER-positive Ishikawa cells after 24 hrs by MTT assay; assay type: functional, cell-based; conditions: ishikawa
[22] = test system: HeLa; assay: Antiproliferative activity against human HeLa cells after 24 hrs by MTT assay; assay type: functional, cell-based; conditions: hela
[23] = test system: MCF7; assay: Antiproliferative activity against human ER-negative MCF7 cells after 72 hrs by MTT assay; assay type: functional, cell-based; conditions: MCF7, 72 h
[24] = test system: MDA-MB-231; assay: Antiproliferative activity against human ER-positive MDA-MB-231 cells after 72 hrs by MTT assay; assay type: functional, cell-based; conditions: MDA-MB-231, 72 h
[25] = Safety index, ratio of IC50 for human MCF10A cells to EC50 for human DLD1 cells; assay type: toxicity, cell-based, MCF-10A; conditions: MCF10A cells versus DLD1 cells, read-out: Ratio IC50/EC50
Summary of the method: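 Safety index is the IC50 in the normal cells divided by the EC50 in the cancer cells. Both values come from MTT assays: cells in DMEM with 10% FBS, serum-starved 4 h, then exposed to compound across a 100nM-50µM dose range with 0.1% DMSO as vehicle control.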

[26] = test system: MCF7; assay: Cell cycle arrest in human […] MCF7 cells assessed as accumulation at S phase at 2.5 uM by propidium iodide staining by FACS analysis (reference value: 24.76%); assay type: functional
[27] = test system: MCF7; assay: Cell cycle arrest in human […] cells assessed as accumulation at G2 phase at 7.5 uM by propidium iodide staining by FACS analysis (reference value: 10.96%); assay type: functional
[28] = test system: MDA-MB-231; assay: Cell cycle arrest in human […] cells assessed as accumulation at S phase at 2.5 uM by propidium iodide staining by FACS analysis (reference value: 13.72%); assay type: functional

Chain of Insulin receptor (Homo sapiens) (P06213 28-758 limits assumed): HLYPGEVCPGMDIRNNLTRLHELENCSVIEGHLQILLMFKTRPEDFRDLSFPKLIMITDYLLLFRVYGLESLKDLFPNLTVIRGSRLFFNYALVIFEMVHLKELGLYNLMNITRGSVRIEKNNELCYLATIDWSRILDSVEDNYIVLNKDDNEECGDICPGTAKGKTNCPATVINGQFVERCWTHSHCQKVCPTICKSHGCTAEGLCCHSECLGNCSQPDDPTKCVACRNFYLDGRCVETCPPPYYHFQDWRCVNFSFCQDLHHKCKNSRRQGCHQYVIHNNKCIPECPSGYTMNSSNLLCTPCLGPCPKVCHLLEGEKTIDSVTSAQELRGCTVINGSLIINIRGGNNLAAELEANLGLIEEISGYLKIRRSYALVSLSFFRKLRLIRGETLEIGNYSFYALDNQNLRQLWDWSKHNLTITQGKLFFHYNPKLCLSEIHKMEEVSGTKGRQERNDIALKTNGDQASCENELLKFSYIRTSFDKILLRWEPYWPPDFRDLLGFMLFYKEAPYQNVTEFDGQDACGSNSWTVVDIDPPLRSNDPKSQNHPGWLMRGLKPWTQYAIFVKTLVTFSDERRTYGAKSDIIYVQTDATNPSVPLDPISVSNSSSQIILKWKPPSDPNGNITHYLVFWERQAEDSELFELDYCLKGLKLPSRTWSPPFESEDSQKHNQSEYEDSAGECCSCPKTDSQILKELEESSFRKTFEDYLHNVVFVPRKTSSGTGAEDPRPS
Chain of Insulin receptor (Homo sapiens) (P06213 763-1382 limits assumed): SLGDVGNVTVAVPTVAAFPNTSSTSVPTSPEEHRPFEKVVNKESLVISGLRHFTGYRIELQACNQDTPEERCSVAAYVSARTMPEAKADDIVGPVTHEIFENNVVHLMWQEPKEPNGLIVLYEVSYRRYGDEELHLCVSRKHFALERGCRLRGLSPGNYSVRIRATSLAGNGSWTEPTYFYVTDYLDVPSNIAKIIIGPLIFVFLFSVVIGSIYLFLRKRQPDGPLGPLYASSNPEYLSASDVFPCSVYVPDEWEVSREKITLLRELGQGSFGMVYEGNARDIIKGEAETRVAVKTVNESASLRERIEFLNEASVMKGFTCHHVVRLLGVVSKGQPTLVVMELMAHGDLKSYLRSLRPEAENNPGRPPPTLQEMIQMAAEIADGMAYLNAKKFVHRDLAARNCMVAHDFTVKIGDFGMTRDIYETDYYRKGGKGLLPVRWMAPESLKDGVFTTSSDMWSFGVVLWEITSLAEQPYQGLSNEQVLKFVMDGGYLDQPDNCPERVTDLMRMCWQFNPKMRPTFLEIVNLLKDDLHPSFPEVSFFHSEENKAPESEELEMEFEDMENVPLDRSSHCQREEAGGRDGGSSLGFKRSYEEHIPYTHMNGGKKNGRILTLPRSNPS

CCN(CC)CCO/N=C(\c1ccc(SC)cc1)c1cccc2ccccc12
inhibition [1]: inactive | inhibition [2]: inactive | Activity [3]: inactive | inhibition [4]: inactive | inhibition [5]: Active | inhibition [6]: Active | Activity [7]: Active | Activity [8]: inactive | Activity [9]: inactive | Activity [10]: Active | Activity [11]: Active | inhibition [12]: Active | inhibition [13]: Active | inhibition [14]: Active | inhibition [15]: Active | inhibition [16]: Active | inhibition [17]: Active | inhibition [18]: inactive

CCN(CC)CCO/N=C(\c1ccc(SC)cc1)c1cccc2ccccc12.O=C(O)C(=O)O
EC50 [19]: 7.2 µM | EC50 [20]: 9 µM | EC50 [21]: 12 µM | EC50 [22]: 7.5 µM | EC50 [23]: 3 µM | EC50 [24]: 1 µM | selectivity ratio [25]: 1.2 | Activity [26]: 16.82% | Activity [27]: 13.98% | Activity [28]: 13.65%
